# Shown are actives, neighbours in structure and some others; about 2.3% of the full set was active somewhere.
# SKN-1 inh: blocks SKN-1 activity in C. elegans; inhibition, % at 21.8 µM; C. elegans VP596 Pgst-4::GFP/RFP ratio, acrylamide-induced, 24 h; 360,000 compounds, 0.49% hits;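 active = interference check ratio from 0.5 to 1.5 plus GFP to RFP signal ratio inhibition reaching or exceeding a fixed threshold, cut at about 30% in these data, passing the limit was not always enough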
# Rpn11 block: Rpn11 (human) deubiquitinase inhibition. O00487. human 26S proteasome, Ub4-pepOG fluorescence polarization; 20S core pre-blocked with epoxomicin. 360,000 compounds, 0.59% hits. inhibition, % at 20 µM;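 active = inhibition at 20 µM, scaled to each plate's controls, above about 33%, limit read from the data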
# SUMO1-SIM PPI: modulators of human SUMO1-mediated protein-protein interactions; SUMO1 binding to a labelled peptide, TR-FRET, 1 h; AID 602429; 360,000 compounds, 0.33% hits; inhibition, % at 20 µM; in the data active = inhibition above about 37%
# MT1-MMP act inh: blocks activation of human MT1-MMP; HT1080 RFP-PRO-GFP cells, GFP/RFP ratio fluorescence, overnight; percent of plate control window, DMSO zero; P50281; GFP/RFP ratio change, % at 20 µM; 360,000 compounds, 0.061% hits;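 active = GFP/RFP ratio change of at least 30% with cell ATP level not reduced by more than half and red fluorescence within 50% of control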
#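 Material – HT1080 RFP-PRO-GFP cells · Control set – DMSO wells and RFP-L50D-GFP cells · Incubation – overnight cell settling, then overnight compound exposure, 37 °C, 5% CO2 · Compound dosing – single-point 20 µM compound, 1% DMSO · Read-out – GFP/RFP fluorescence ratio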
# CSN inh: CSN deneddylation inhibition; Purified CSN, SCF-Nedd8-OG deneddylation, fluorescence polarization; inhibition, % at 12.5 µM; 360,000 compounds, 0.38% hits; AID 651999;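 active = pattern-corrected inhibition above about 35%, with an unprinted fluorescence ratio check between 0.5 and 1.5, limit read from the data, passing the limit was not always enough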;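 also: 0% = enzyme with substrate and 100% = substrate without enzyme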
#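 Test system: purified human Csn5 enzyme expressed in HEK293T cells. Amount: 0.24 nM enzyme. Reagent: SCFSkp2-Nedd8OG substrate at 10 nM final. Schedule: 90 min incubation of compound, enzyme and substrate at room temperature. Detection: fluorescence polarization. Read-out: % inhibition of substrate cleavage by Csn5.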
# DNMT1 inh: blocks human DNA methyltransferase DNMT1; P26358; DNMT1 molecular beacon, Hinp1I cleavage, fluorescence; inhibition (reported as % activation of signal), % at 10 µM; 360,000 compounds, 0.83% hits; in the data active = inhibition above about 50%
# Rpn11 inh conf: Rpn11 inhibition confirmation, single concentration; inhibition, % at 20 µM; purified human 26S proteasome, Ub4-pepOG fluorescence polarization; proteasome pretreated with epoxomicin; shares compounds with Rpn11 block; 1,900 compounds, 29% hits
# MMP-2 counter: blocks human MMP-2, flagging nonselective RPN11 hits; 1,900 compounds, 4% hits; AID 602330; recombinant MMP-2, FRET peptide cleavage fluorescence; shares compounds with Rpn11 block; inhibition, % at 20 µM;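 also: human MMP-2 activated beforehand with APMA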
# Target sequence (P08253 whole entry, looked up): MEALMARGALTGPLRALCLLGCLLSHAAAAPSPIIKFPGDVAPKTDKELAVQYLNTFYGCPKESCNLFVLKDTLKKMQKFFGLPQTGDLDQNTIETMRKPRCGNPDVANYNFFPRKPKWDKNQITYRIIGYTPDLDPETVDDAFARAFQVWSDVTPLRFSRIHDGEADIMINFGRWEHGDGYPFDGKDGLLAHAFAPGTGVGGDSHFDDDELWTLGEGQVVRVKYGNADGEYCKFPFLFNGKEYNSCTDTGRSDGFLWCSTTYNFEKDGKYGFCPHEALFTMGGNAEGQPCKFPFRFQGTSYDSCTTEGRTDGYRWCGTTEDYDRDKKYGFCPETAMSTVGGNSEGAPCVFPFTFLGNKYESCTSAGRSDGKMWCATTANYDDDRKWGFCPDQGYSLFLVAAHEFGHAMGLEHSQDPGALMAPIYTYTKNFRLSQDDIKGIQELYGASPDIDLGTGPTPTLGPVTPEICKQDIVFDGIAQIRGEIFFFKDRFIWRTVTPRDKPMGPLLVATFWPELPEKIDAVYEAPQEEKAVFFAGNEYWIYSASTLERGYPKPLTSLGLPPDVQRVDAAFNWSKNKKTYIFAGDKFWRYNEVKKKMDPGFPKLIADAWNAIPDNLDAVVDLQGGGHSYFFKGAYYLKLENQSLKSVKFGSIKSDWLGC
# Thrombin FP: thrombin (bovine) inhibition counter-screen; shares compounds with Rpn11 block; bovine thrombin cleavage of Ub4-pepOG, fluorescence polarization; inhibition, % at 20 µM; 1,900 compounds, 13% hits; AID 602333;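 active = mean inhibition at least 40% at 20 µM, or signal 3 deviations below plate average, so some actives read negative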;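 also: plate controls were thrombin with DMSO for no effect and buffer wells lacking thrombin for full effect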
# An asterisk follows results filed as active; x = not tested or not shown. Rule as the data show it, unless noted: active = inhibition above about 40%; inactive = the rest.
SMILES,SKN-1 inh,Rpn11 block,SUMO1-SIM PPI,MT1-MMP act inh,CSN inh,DNMT1 inh,Rpn11 inh conf,MMP-2 counter,Thrombin FP
O=C(CCc1nnc(Cc2ccc(-c3ccccc3)cc2)o1)NCC1CC1,2,-3,-1,x,-3,16,x,x,x
O=C(N/N=C/c1ccncc1)c1ccc(NC(=O)c2cccc(Cl)c2)cc1,-2,52*,5,5,78*,-11,19,-32,-10
C=CCn1c(N)c(C(=O)Nc2cccc(C)c2)c2nc3ccccc3nc21,2,6,6,-7,5,-47,x,x,x
COc1nc(Nc2nc3ccccc3c(=O)[nH]2)nc2ccc(C)cc12,-9,43*,47*,0,8,48,16,-6,5
O=C(c1ccco1)N1CCN(c2ncnc3c(-c4ccccc4)nsc23)CC1,15,102*,-2,4,5,-5,5,-6,-4
CCc1nc2c(OCCc3cccc(OC)c3)cccn2c1N(C=O)Cc1ccccc1,10,-1,-1,-6,7,-5,x,x,x
Cc1ccc(-c2cc(-c3cccc(F)c3)n[nH]2)c(O)c1,29,-5,7,0,1,-13,x,x,x
O=c1[nH]c(CSc2ncnc3sccc23)nc2cc(C(F)(F)F)ccc12,1,49*,-8,-2,16,-7,46*,-7,-9
COc1ccccc1-c1csc(C(O)c2ccc(F)cc2)n1 (stereo not drawn),1,3,-2,-1,-4,2,x,x,x
COc1ccc(N2CCN(CC(O)COc3ccc4c(c3)CCC4)CC2)cc1 (stereo not drawn),0,105*,1,8,3,2,-3,-3,-2
C=CCn1cnc2c(c1=O)c1nc3ccccc3nc1n2/N=C/c1cccc(OC)c1OC,21,192*,-5,-2,59*,18,5,-25,-2
COc1cc(/C=C2/C(=O)NN(c3ccc(Cl)cc3)C2=O)cc(OC)c1O,12,63*,-43,-1,23,1,62*,-53,54*
COCCc1ccc(OC2(C)CCN(Cc3ccc(OC)c4ccccc34)C2)cc1 (stereo not drawn),12,-4,-3,5,2,5,x,x,x
Cc1ccc(NC(=O)CO/N=C/c2ccc(N(C)C)cc2)cc1,14,77*,-5,-35,50*,-6,108*,-44,96*
CC(=O)C1=CCC(c2ccc(Cl)cc2)N(S(=O)(=O)c2ccc(C)cc2)C1 (stereo not drawn),2,5,6,-1,-4,-5,x,x,x
NC1=NC(=O)/C(=C/c2cn(CCC(=O)O)nc2-c2ccc(Cl)cc2)S1,-8,43*,9,3,5,4,46*,-3,32
COc1ccc(-n2c(=O)/c(=C\c3cccs3)s/c2=C(/C#N)C(=O)NCCN2CCOCC2)cc1,4,105*,-30,-7,27,-3,38,15,44*
Cc1cc(C(=O)NN)c2cc(Br)ccc2n1,4,4,-4,5,-2,-1,x,x,x
O=C(N/N=C/c1ccc(Cl)cc1Cl)c1ccc2nc[nH]c2c1,-4,62*,0,3,2,3,63*,-38,37
CNC(=O)CSc1nc(SC)ns1,-9,-4,-1,2,7,4,x,x,x
O=C(c1ccc(F)cc1)N1CCN(Cc2ccccc2)CC1,8,-1,6,-1,1,0,x,x,x
Cc1ccc(S(=O)(=O)/N=C2/NC(=O)/C(=C/c3cccnc3)S2)cc1,-10,2,13,-2,2,4,x,x,x
CCOc1ccc(N(CC(=O)NC2CCCC2)C(=O)CCC(=O)Nc2nc(C)cs2)cc1,13,3,2,-1,2,1,x,x,x
COc1nc(-c2ccccc2)ccc1-c1noc(-c2cccs2)n1,-15,46*,6,-9,7,-11,28,-24,22
COc1ccc(CN2C(=O)CN(S(C)(=O)=O)CC2(C)C(=O)NC(C)C)cc1 (stereo not drawn),-5,x,4,3,4,x,x,x,x
SMILES,SKN-1 inh,Rpn11 block,SUMO1-SIM PPI,MT1-MMP act inh,CSN inh,DNMT1 inh,Rpn11 inh conf,MMP-2 counter,Thrombin FP
COC(=O)c1ccc2c(c1)NC(=O)C(N(CC(C)C)CC(C)C)S2 (stereo not drawn),-16,48*,-1,-9,-3,7,17,-30,10
COc1cccc(/C=N/NC(=O)c2c(C)nc3ccc(Cl)cn23)c1O,20,52*,-10,-7,9,-2,37,-66,-5
Cc1ccc(C(=O)NCCN2CCC(n3c(=O)[nH]c4ccccc43)CC2)cc1,4,x,5,2,-4,x,x,x,x
Cn1cccc1/C=C1\SC(=S)N(Nc2ccccc2)C1=O,23,x,-41,4,34,-1,x,x,x
NC(=O)CC(NC(=O)c1ccc(Br)cc1)c1ccc(NC2CCCCC2)c([N+](=O)[O-])c1 (stereo not drawn),15,35,9,8,6,34,x,x,x
CCOC(=O)Nc1ccc2nc(-c3cscn3)[nH]c2c1,-59,-10,8,-4,-2,4,x,x,x
COc1cccc(CNC(=O)CSc2nnc3c(n2)[nH]c2ccc(F)cc23)c1,-9,-2,-6,1,1,-1,x,x,x
O=C(CCN1C(=O)/C(=C/C=C/c2ccccc2)SC1=S)Nc1nc2ccccc2s1,9,54*,-7,2,0,7,32,-14,-51
CCOC(=O)CSC1=NC(=O)/C(=C\c2ccc(Cl)cc2)S1,-25,50*,-7,-30,19,-1,74*,12,66*
N#Cc1c(SCC(=O)Nc2nccs2)sc2c(O)cc(=O)[nH]c12,8,60*,20,-1,12,43,21,26,7
Cn1c(SCC(=O)NCC2CCCO2)ncc(C(=O)Nc2ccc(Cl)cc2)c1=O (stereo not drawn),7,64*,-96,-13,8,-2,11,-47,-3
COc1ccc(S(=O)(=O)N2C[C@@H](O)COC[C@@H]3O[C@H](CC(=O)NCCCN4CCOCC4)CC[C@H]32)cc1,0,x,2,-1,-5,x,x,x,x
